pIC50: −log10 of the molar value. Blank lines part the entries; values can stand above or below the compound they belong to. Activity calls are given as the source filed them. The calls are words filed in the database; no cut-off is given here.
Tests used:
MCF7 = test: Antiproliferative activity against human MCF7 cells incubated for 72 hrs by MTT assay; assay type: functional, cell-based; conditions: MCF7, 72 h
In short: (§1)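 Cells in exponential growth were plated at 3×10^3 cells/well and grown 24 h at 37 °C in 5% CO2. They were then exposed to a range of drug concentrations for 72 h. MTT (5 mg/mL solution) was added for 4 h, the medium was discarded, and formazan was dissolved in DMSO before reading A490. Drug-free wells served as blanks. % inhibition was calculated as 1 − (sample−blank)/(control−blank), and IC50 was taken as the concentration giving 50% inhibition.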

HepG2 [1] = test: Antiproliferative activity against human HepG2 cells incubated for 72 hrs by MTT assay; assay type: functional, cell-based; conditions: HepG2, 72 h; in short: as §1
A549 [2] = test: Antiproliferative activity against human A549 cells incubated for 72 hrs by MTT assay; assay type: functional, cell-based; conditions: A549, 72 h; in short: as §1
MDCK = test: Cytotoxicity against MDCK cells incubated for 72 hrs by MTT assay; assay type: cell-based; conditions: Canis lupus familiaris; in short: as §1
HepG2 [3] = test: Ratio of IC50 for GA to IC50 for test compound for human HepG2 cells; assay type: functional
HeLa = test: Antiproliferative activity against human HeLa cells incubated for 72 hrs by MTT assay; assay type: functional, cell-based; in short: as §1
A549 [4] = test: Induction of apoptosis in human A549 cells assessed as early apoptotic cells at 1 uM incubated for 72 hrs by annexin V-FITC and PI staining based flow cytometric analysis (reference value: 3.0%); assay type: functional
A549 [5] = test: Induction of cell cycle arrest in human A549 cells assessed as accumulation at S phase at 1 uM incubated for 72 hrs by PI staining based flow cytometric analysis (reference value: 31.41%); assay type: functional
A549 [6] = test: Induction of cell cycle arrest in human A549 cells assessed as accumulation at G1 phase at 5 uM incubated for 72 hrs by PI staining based flow cytometric analysis (reference value: 49.94%); assay type: functional
A549 [7] = test: Induction of apoptosis in human A549 cells assessed as live cell at 3 uM incubated for 72 hrs by annexin V-FITC and PI staining based flow cytometric analysis (reference value: 90%); assay type: functional
A549 [8] = test: Induction of apoptosis in human A549 cells assessed as live cell at 5 uM incubated for 72 hrs by annexin V-FITC and PI staining based flow cytometric analysis (reference value: 90%); assay type: functional
A549 [9] = test: Induction of morphological changes in human A549 cells assessed as condensation of chromatin at 1 to 5 uM incubated for 72 hrs by DAPI staining by inverted phase-contrast microscopic method; assay type: functional, cell-based
In short: (§2)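 Exponentially growing A549 cells were plated at 2.4×10^4 cells/well, grown 24 h at 37 °C in 5% CO2, then exposed to 1, 3 or 5 μM for 72 h beside untreated controls. Cells were washed twice in PBS, fixed in 4% paraformaldehyde for 10 min, and stained with DAPI (10 µg/mL) for 1 min in the dark. Nuclei were examined by inverted microscope at 200×.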

A549 [10] = test: Induction of cell cycle arrest in human A549 cells assessed as accumulation at G2 phase at 5 uM incubated for 72 hrs by PI staining based flow cytometric analysis (reference value: 18.65%); assay type: functional
A549 [11] = test: Induction of morphological changes in human A549 cells assessed as formation of nuclear fragmentation at 1 to 5 uM incubated for 72 hrs by DAPI staining by inverted phase-contrast microscopic method; assay type: functional, cell-based; in short: as §2
A549 [12] = test: Induction of cell cycle arrest in human A549 cells assessed as accumulation at G2 phase at 1 uM incubated for 72 hrs by PI staining based flow cytometric analysis (reference value: 18.65%); assay type: functional
A549 [13] = test: Induction of apoptosis in human A549 cells assessed as necrotic cells at 5 uM incubated for 72 hrs by annexin V-FITC and PI staining based flow cytometric analysis (reference value: 0.5%); assay type: functional
A549 [14] = test: Induction of cell cycle arrest in human A549 cells assessed as accumulation at G1 phase at 3 uM incubated for 72 hrs by PI staining based flow cytometric analysis (reference value: 49.94%); assay type: functional
A549 [15] = test: Induction of apoptosis in human A549 cells assessed as late apoptotic cells at 3 uM incubated for 72 hrs by annexin V-FITC and PI staining based flow cytometric analysis (reference value: 6.5%); assay type: functional
A549 [16] = test: Induction of cell cycle arrest in human A549 cells assessed as accumulation at G2 phase at 3 uM incubated for 72 hrs by PI staining based flow cytometric analysis (reference value: 18.65%); assay type: functional
A549 [17] = test: Induction of apoptosis in human A549 cells assessed as necrotic cells at 1 uM incubated for 72 hrs by annexin V-FITC and PI staining based flow cytometric analysis (reference value: 0.5%); assay type: functional
A549 [18] = test: Induction of morphological changes in human A549 cells assessed as appearance of apoptotic body formation at 1 to 5 uM incubated for 72 hrs by DAPI staining by inverted phase-contrast microscopic method; assay type: functional, cell-based; in short: as §2
A549 [19] = test: Induction of apoptosis in human A549 cells assessed as early apoptotic cells at 5 uM incubated for 72 hrs by annexin V-FITC and PI staining based flow cytometric analysis (reference value: 3.0%); assay type: functional
A549 [20] = test: Induction of apoptosis in human A549 cells assessed as early apoptotic cells at 3 uM incubated for 72 hrs by annexin V-FITC and PI staining based flow cytometric analysis (reference value: 3.0%); assay type: functional
A549 [21] = test: Induction of cell cycle arrest in human A549 cells assessed as accumulation at S phase at 3 uM incubated for 72 hrs by PI staining based flow cytometric analysis (reference value: 31.41%); assay type: functional
A549 [22] = test: Ratio of IC50 for GA to IC50 for test compound for human A549 cells; assay type: functional
A549 [23] = test: Induction of cell cycle arrest in human A549 cells assessed as accumulation at G1 phase at 1 uM incubated for 72 hrs by PI staining based flow cytometric analysis (reference value: 49.94%); assay type: functional
A549 [24] = test: Induction of apoptosis in human A549 cells assessed as live cell at 1 uM incubated for 72 hrs by annexin V-FITC and PI staining based flow cytometric analysis (reference value: 90%); assay type: functional
A549 [25] = test: Induction of apoptosis in human A549 cells assessed as late apoptotic cells at 1 uM incubated for 72 hrs by annexin V-FITC and PI staining based flow cytometric analysis (reference value: 6.5%); assay type: functional
A549 [26] = test: Induction of cell cycle arrest in human A549 cells assessed as accumulation at S phase at 5 uM incubated for 72 hrs by PI staining based flow cytometric analysis (reference value: 31.41%); assay type: functional
A549 [27] = test: Induction of apoptosis in human A549 cells assessed as necrotic cells at 3 uM incubated for 72 hrs by annexin V-FITC and PI staining based flow cytometric analysis (reference value: 0.5%); assay type: functional
A549 [28] = test: Induction of apoptosis in human A549 cells assessed as late apoptotic cells at 5 uM incubated for 72 hrs by annexin V-FITC and PI staining based flow cytometric analysis (reference value: 6.5%); assay type: functional

pIC50 (MCF7): 5.12
pIC50 (HepG2 [1]): 5.67
pIC50 (A549 [2]): 5.49
pIC50 (HeLa): 5.66
Structure (SMILES): CC1(C)[C@@H](NC(=O)[C@@H]2CCCN2)CC[C@]2(C)[C@H]3C(=O)C=C4[C@@H]5C[C@@](C)(C(=O)OCc6ccccc6)CC[C@]5(C)CC[C@@]4(C)[C@]3(C)CC[C@@H]12
pIC50 (MDCK): 5.60
Ratio IC50 (HepG2 [3]): 16

pIC50 (MCF7): < 4.40
pIC50 (HepG2 [1]): < 4.40
pIC50 (A549 [2]): < 4.40
pIC50 (HeLa): < 4.40
Structure (SMILES): CC[C@H](C)[C@H](NC(=O)OC(C)(C)C)C(=O)N[C@H]1CC[C@]2(C)[C@H]3C(=O)C=C4[C@@H]5C[C@@](C)(C(=O)OCc6ccccc6)CC[C@]5(C)CC[C@@]4(C)[C@]3(C)CC[C@H]2C1(C)C
pIC50 (MDCK): < 4.40

pIC50 (MCF7): 5.67
pIC50 (HepG2 [1]): 5.61
pIC50 (A549 [2]): 5.68
pIC50 (HeLa): 5.62
Structure (SMILES): C[C@H](N)C(=O)N[C@H]1CC[C@]2(C)[C@H]3C(=O)C=C4[C@@H]5C[C@@](C)(C(=O)OCc6ccccc6)CC[C@]5(C)CC[C@@]4(C)[C@]3(C)CC[C@H]2C1(C)C
Activity (A549 [4]): 5.9%
Activity (A549 [5]): 31.05%
Activity (A549 [6]): 46.79%
Activity (A549 [7]): 65.7%
Activity (A549 [8]): 54%
Activity (A549 [9]): Active
Activity (A549 [10]): 0%
Activity (A549 [11]): Active
Activity (A549 [12]): 15.86%
Activity (A549 [13]): 0%
Activity (A549 [14]): 56.45%
Activity (A549 [15]): 7.5%
Activity (A549 [16]): 9.96%
Activity (A549 [17]): 0.4%
Activity (A549 [18]): Active
Activity (A549 [19]): 44.8%
Activity (A549 [20]): 26.5%
Activity (A549 [21]): 33.59%
Ratio IC50 (A549 [22]): 18
Activity (A549 [23]): 53.09%
Activity (A549 [24]): 85%
Activity (A549 [25]): 8.6%
Activity (A549 [26]): 53.21%
pIC50 (MDCK): 5.33
Activity (A549 [27]): 0.3%
Activity (A549 [28]): 1.1%

pIC50 (MCF7): < 4.40
pIC50 (HepG2 [1]): < 4.40
pIC50 (A549 [2]): < 4.40
pIC50 (HeLa): < 4.40
Structure (SMILES): CC(C)C[C@H](NC(=O)OC(C)(C)C)C(=O)O[C@H]1CC[C@]2(C)[C@H]3C(=O)C=C4[C@@H]5C[C@@](C)(C(=O)OCc6ccccc6)CC[C@]5(C)CC[C@@]4(C)[C@]3(C)CC[C@H]2C1(C)C
pIC50 (MDCK): < 4.40

pIC50 (MCF7): 5.21
pIC50 (HepG2 [1]): 5.21
pIC50 (A549 [2]): 5.48
pIC50 (HeLa): 5.64
Structure (SMILES): CC(C)C[C@H](N)C(=O)N[C@H]1CC[C@]2(C)[C@H]3C(=O)C=C4[C@@H]5C[C@@](C)(C(=O)OCc6ccccc6)CC[C@]5(C)CC[C@@]4(C)[C@]3(C)CC[C@H]2C1(C)C
pIC50 (MDCK): 5.33

pIC50 (MCF7): < 4.40
pIC50 (HepG2 [1]): < 4.40
pIC50 (A549 [2]): < 4.40
pIC50 (HeLa): < 4.40
Structure (SMILES): CSCC[C@H](NC(=O)OC(C)(C)C)C(=O)N[C@H]1CC[C@]2(C)[C@H]3C(=O)C=C4[C@@H]5C[C@@](C)(C(=O)OCc6ccccc6)CC[C@]5(C)CC[C@@]4(C)[C@]3(C)CC[C@H]2C1(C)C
pIC50 (MDCK): < 4.40

Further lines, the compound ahead of its results:

Structure (SMILES): C[C@H](NC(=O)OC(C)(C)C)C(=O)O[C@H]1CC[C@]2(C)[C@H]3C(=O)C=C4[C@@H]5C[C@@](C)(C(=O)OCc6ccccc6)CC[C@]5(C)CC[C@@]4(C)[C@]3(C)CC[C@H]2C1(C)C
pIC50 (MCF7): < 4.40
pIC50 (HepG2 [1]): < 4.40
pIC50 (A549 [2]): < 4.40
pIC50 (MDCK): < 4.40
pIC50 (HeLa): < 4.40

Structure (SMILES): CC[C@H](C)[C@H](N)C(=O)O[C@H]1CC[C@]2(C)[C@H]3C(=O)C=C4[C@@H]5C[C@@](C)(C(=O)OCc6ccccc6)CC[C@]5(C)CC[C@@]4(C)[C@]3(C)CC[C@H]2C1(C)C
pIC50 (MCF7): 5.00
pIC50 (HepG2 [1]): 5.09
pIC50 (A549 [2]): 5.30
pIC50 (MDCK): 5.05
pIC50 (HeLa): 5.02

Structure (SMILES): CC(C)(C)OC(=O)NCC(=O)O[C@H]1CC[C@]2(C)[C@H]3C(=O)C=C4[C@@H]5C[C@@](C)(C(=O)OCc6ccccc6)CC[C@]5(C)CC[C@@]4(C)[C@]3(C)CC[C@H]2C1(C)C
pIC50 (MCF7): < 4.40
pIC50 (HepG2 [1]): < 4.40
pIC50 (A549 [2]): < 4.40
pIC50 (MDCK): < 4.40
pIC50 (HeLa): < 4.40

Structure (SMILES): CC[C@H](C)[C@H](NC(=O)OC(C)(C)C)C(=O)O[C@H]1CC[C@]2(C)[C@H]3C(=O)C=C4[C@@H]5C[C@@](C)(C(=O)OCc6ccccc6)CC[C@]5(C)CC[C@@]4(C)[C@]3(C)CC[C@H]2C1(C)C
pIC50 (MCF7): < 4.40
pIC50 (HepG2 [1]): < 4.40
pIC50 (A549 [2]): < 4.40
pIC50 (MDCK): < 4.40
pIC50 (HeLa): < 4.40

Structure (SMILES): CSCC[C@H](N)C(=O)O[C@H]1CC[C@]2(C)[C@H]3C(=O)C=C4[C@@H]5C[C@@](C)(C(=O)OCc6ccccc6)CC[C@]5(C)CC[C@@]4(C)[C@]3(C)CC[C@H]2C1(C)C
pIC50 (MCF7): 5.09
pIC50 (HepG2 [1]): 5.00
pIC50 (A549 [2]): 5.12
pIC50 (MDCK): 4.41
pIC50 (HeLa): 4.98
